# Experimental data taken from PubChem BioAssay AID638 (SRMLSC, 2007).
# About 65 (5%) of roughly 1,300 compounds were called active. For the sample, actives were picked, then their nearest neighbours and some compounds at random. Results with a measured potency or affinity are listed apart. Values without a mark were called inactive.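 The calls were made as follows: active = growth inhibition reaching a set limit at one or more tested doses; inactive = the rest.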
# Assay: growth inhibition of wild-type E. coli, dose response, BW25113 wild type, OD615 (AID 638)
# Conditions: at 100 µM (top of the series)
# Summary of the method: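 Assay system: E. coli BW25113 wild type. Doses: compound concentration series. Timing: 20 h compound exposure, 37 °C. Technique: OD615 absorbance. Medium: LB broth containing kanamycin at 50 µg/mL. Benchmarks: chloramphenicol at 30 µM final as inhibition control. Measure: IC50 from 4-parameter logistic, bounds fixed 0–100%.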
row,Structure (SMILES),growth inhibition
1,Cc1nn(-c2ccccc2)c(Cl)c1C1C(C#N)=C(N)Oc2c1c(=O)oc1ccccc21 (stereo not given),3.35%
2,CCC(=Nc1ccc(OC)cc1OC)c1c(O)n(C2CCCCC2)c(=O)[nH]c1=O,-2.11%
3,CN(C)C1(c2nnnn2CCOC(=O)Nc2ccc(Cl)cc2)CCCCC1,4.48%
4,Clc1ccc(COC(Cn2ccnc2)c2ccc(Cl)cc2Cl)cc1 (stereo not given),4.14%
5,Clc1ccc(COC(Cn2ccnc2)c2ccc(Cl)cc2Cl)c(Cl)c1 (stereo not given),10.9% (active)
